Efflux pump mplx – antifungal efflux pump inhibition, Nile Red retention; S. cerevisiae Candida pump triplex; inhibition, % at 10 µM; 0.44% of 330,000 active;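 active means plate passing quality check with inhibition over a set limit, or well fluorescence over plate mean plus 4 SD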;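 further: Nile Red retained in pooled yeast measured as flow cytometry median fluorescence; 0% = buffer negative control and 100% = Enniatin B positive control; higher means more Nile Red kept so more efflux inhibition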
GalR3 antagonist – blocks the human galanin receptor 3; AID 651719; 0.44% of 360,000 active; HEK293 GalR3-CNG cAMP membrane potential fluorescence; galR3 body fused to GalR1 C-terminus; inhibition, % at 3 µM; O60755;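 active means inhibition above the screen-wide average plus 3 SD, cut at about 13% in these data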;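 further: forskolin and galanin both at EC90 stimulate the cells; cAMP rise reported by CNG channel membrane potential dye signal; 0% = forskolin plus galanin with DMSO and 100% = forskolin alone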
TAG inh – reduces triacylglycerol accumulation in H9c2 cells; Nile Red lipid (TAG) fluorescence; cells loaded with 200 µM oleic acid; inhibition, % at 12.5 µM; 0.66% of 230,000 active; AID 651582;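 active means pattern-corrected inhibition of lipid staining of at least 50% with the nuclear-stain viability signal not falling by more than 50%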;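 further: 0% = DMSO wells and 100% = triacsin C control wells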
Calb FLC – affects C. albicans growth with fluconazole. growth inhibition, % (concentration not given with the values). C. albicans CaCi-2 (fluconazole-resistant clinical isolate) + fluconazole, Alamar Blue growth, 48 h. 0.57% of 300,000 active;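 active means growth inhibition above about 58% in most replicates, limit read from the data, passing the limit was not always enough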;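 further: all wells also contain fluconazole at 8 µg/ml as a sub-toxic cotreatment; 0% = median of DMSO wells and 100% = median of geldanamycin control wells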
MC4R barr agon – human MC4R agonism via beta-arrestin. P32245. 0.98% of 360,000 active. activation, % at 8.9 µM. U2OS MC4R beta-arrestin complementation, luminescence; percent of melanotan II response, DMSO zero;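 active means activation above a per-plate cutoff, the mean activation of sample wells on that plate plus 3 SD, cut at about 8% in these data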
MC4R antag cAMP – antagonists of human melanocortin 4 receptor (MC4R); P32245; MC4R-expressing cells, MTII-stimulated cAMP, LANCE TR-FRET; inhibition, % at 6.5 µM; 0.48% of 360,000 active; AID 540295;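 active means inhibition above its plate's cutoff, the mean of tested wells on that plate plus 3 SD, cut at about 29% in these data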;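 further: 0% = Melanotan II alone and 100% = Melanotan II plus saturating MCL0020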
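System – human MC4R-expressing U2OS cells · Also added – Melanotan II · Dosing – one concentration, 6.5 µM nominal · Timing – 30-min compound, 1-h challenge, 1-h detection, room temperature · Measured by – Eu-cAMP/anti-cAMP TR-FRET, emission 671 nm · Replicates – singlicate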
MC4R barr conf – human MC4R beta-arrestin agonism confirmation | activation, % at 8.9 µM | 31% of 2,400 active | shares compounds with MC4R barr agon | U2OS MC4R beta-arrestin recruitment, luminescence; scaled DMSO 0%, Melanotan II 100%;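 active means mean activation across replicates above the hit cutoff set in the earlier primary screen, cut at about 8% in these data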
MOR-DOR barr ag – counter-screen for MC4R agonists: agonists of mu-delta opioid heterodimer. shares compounds with MC4R barr agon. U2OS PathHunter beta-arrestin, beta-gal luminescence; percent of deltorphin B response, DMSO zero. activation, % at 9.2 µM. 5.8% of 2,400 active. AID 602194;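 active means mean activation across replicates exceeds the hit threshold derived in the earlier primary screen, cut at about 18% in these data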;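 further: 100% = deltorphin B at 0.9 µM final and 0% = DMSO alone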
Target sequence (P35372 whole entry, looked up): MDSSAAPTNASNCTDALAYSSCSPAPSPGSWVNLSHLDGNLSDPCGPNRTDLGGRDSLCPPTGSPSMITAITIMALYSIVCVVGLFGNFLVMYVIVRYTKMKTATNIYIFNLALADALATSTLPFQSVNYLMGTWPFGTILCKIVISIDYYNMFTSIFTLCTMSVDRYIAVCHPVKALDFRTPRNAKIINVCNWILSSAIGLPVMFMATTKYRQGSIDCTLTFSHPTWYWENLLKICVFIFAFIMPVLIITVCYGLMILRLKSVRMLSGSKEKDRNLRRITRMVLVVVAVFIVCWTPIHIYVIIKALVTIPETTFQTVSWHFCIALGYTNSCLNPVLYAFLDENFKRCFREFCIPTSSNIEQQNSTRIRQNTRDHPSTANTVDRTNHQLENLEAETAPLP
Target sequence (P41143 whole entry, looked up): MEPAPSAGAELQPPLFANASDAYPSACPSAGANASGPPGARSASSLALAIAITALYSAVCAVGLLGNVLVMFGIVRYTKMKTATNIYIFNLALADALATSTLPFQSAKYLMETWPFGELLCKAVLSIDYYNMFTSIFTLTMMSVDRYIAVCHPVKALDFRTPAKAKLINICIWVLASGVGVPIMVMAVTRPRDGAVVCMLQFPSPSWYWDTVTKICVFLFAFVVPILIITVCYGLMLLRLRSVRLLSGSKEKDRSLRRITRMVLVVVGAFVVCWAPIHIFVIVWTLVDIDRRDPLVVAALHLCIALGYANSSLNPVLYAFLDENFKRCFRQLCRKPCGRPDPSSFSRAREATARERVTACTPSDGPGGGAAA
* marks the source's active call; other numbers are inactive results; ? = inconclusive; / = no result given. Rows were chosen to be rich in hits. Some 2.9% of all compounds tested hit in one or more screens of this group.

SMILES | Efflux pump mplx | GalR3 antagonist | TAG inh | Calb FLC | MC4R barr agon | MC4R antag cAMP | MC4R barr conf | MOR-DOR barr ag
O=Nc1c(O)n(Cc2cccc(C(F)(F)F)c2)c2ccccc12 | 0.1 | -5.3 | 3.9 | 116.9* | 11.0* | 6.1 | 7.6 | 9.1
O=C(Nc1nc2cc3c(cc2s1)OCO3)c1ccc(N2C(=O)CCC2=O)cc1 | 0.2 | -5.5 | 7.3 | 2.7 | 11.9* | 14.9 | -0.2 | 12.5
Cc1ccc(C(C)C)c(OCc2nnc(SCC(=O)Nc3ncc(C)s3)n2C)c1 | -0.1 | -3.5 | / | -3.9 | 12.6* | -1.9 | 5.5 | 6.8
COc1ccc(CNC(=O)C(c2ccncc2)N(C(=O)Cc2cccs2)c2ccccc2)cc1 (stereo not given) | / | 5.6 | 2.5 | / | -0.6 | -0.8 | / | /
CCOC(=O)/C(=N\Nc1ccc(C(C)=O)cc1)c1csc(Nc2ccccc2)n1 | 0.3 | 1.9 | 15.3 | -7.2 | 21.0* | 21.5 | 13.1* | 3.9
CC(=O)Nc1cc(-c2ccc(F)cc2)cn2c(-c3ccc(F)c(Cl)c3)cnc12 | / | -3.9 | -2.1 | / | 19.3* | 16.9 | 17.6* | 4.6
O=C(NC(Cc1ccccc1)C(=O)O)c1ccc(S(=O)(=O)N2CCCC2)cc1 (stereo not given) | 0.0 | -6.7 | / | -3.7 | -0.3 | 15.7 | / | /
O=C(COC(=O)c1ccc2ncsc2c1)Nc1cc([N+](=O)[O-])ccc1Cl | -0.2 | -6.6 | 8.3 | / | 22.8* | 1.3 | 7.5 | 12.9
c1ccc(-c2nc(-c3cccs3)[nH]c2-c2ccccc2)cc1 | -0.2 | -5.6 | / | 2.8 | 9.6* | 7.5 | 3.4 | 5.1
CN(C)CCCN1CC(=O)N2CCc3ccc(Br)cc3C2CC1=O (stereo not given) | / | -6.7 | / | / | / | / | / | /
CCc1nonc1NC(=O)c1oc2cc(C)c(Cl)cc2c1C | 0.0 | -0.9 | / | -14.7 | 0.6 | 10.6 | / | /
CCOCCCN(Cc1ccco1)C(=O)c1cc2c(=O)[nH]c3ccc(C)cc3c2s1 | 0.0 | / | -13.5 | -2.1 | 10.7* | 3.4 | 18.0* | 7.8
C[C@@H]1COc2cc(N3CCCC3)ccc2S(=O)(=O)N1 | / | -6.8 | / | / | / | / | / | /
NC(Cc1ccc(F)cc1)c1csc(NC(=O)NC(c2ccccc2)c2ccccc2)n1 (stereo not given) | / | -7.8 | 128.7 | / | 6.1 | 9.1 | / | /
O=C(C(O)c1ccccc1)N1CCN(S(=O)(=O)c2ccc(F)c(F)c2)CC1 (stereo not given) | / | -3.9 | / | / | / | / | / | /
COc1cc(N/N=C/c2ccc(N(C)C)cc2)ncn1 | -0.1 | -3.7 | 15.3 | 19.3 | 0.8 | 0.3 | / | /
CC(C)c1ccc(/C=N/n2nnnc2Nc2ccccc2)cc1 | 0.0 | 0.9 | / | -3.9 | 10.7* | 12.7 | 14.6* | 6.7
COC(=O)[C@]12C[C@H](CC(=O)N3CCN(C(=O)C4CC4)CC3)C(=O)N(Cc3ccccc3)C1=C[C@H](C(C)(C)C)O[C@@H]2C | / | -6.7 | / | / | / | / | / | /
C[C@@H]1ON(C)[C@H]2C[C@H]3c4cc(-c5cc6ccccc6o5)ccc4CCN3C[C@@H]12 | / | -7.3 | / | / | / | / | / | /
O=C(NCC(c1ccco1)N1CCc2ccccc21)C(=O)Nc1ccccc1 (stereo not given) | 0.2 | -5.1 | 4.3 | -0.2 | 11.1* | 6.0 | 1.1 | 3.6
COc1ccc2oc(-c3ccc(C)c(NC(=O)c4ccc(N5CCOCC5)c([N+](=O)[O-])c4)c3)nc2c1 | 0.2 | -5.2 | / | 3.7 | 10.7* | 0.8 | 3.6 | 4.4
O=C(Nc1cccc(C(=O)O)c1)Nc1ccc2c(c1)OCO2 | 0.1 | -3.4 | -2.2 | -0.3 | -2.4 | -1.9 | / | /
N#Cc1c(C(F)(F)F)cc(-c2cccs2)nc1SCc1cccnc1 | -0.1 | -2.2 | / | 47.3 | 12.1* | 3.5 | 0.8 | 1.3
O=C(Nc1cccnc1)C1Cc2c(-c3ccco3)ccnc2O1 (stereo not given) | / | -4.1 | 2.0 | / | -0.2 | 1.5 | / | /
CC(NS(=O)(=O)c1cccc(Cl)c1)C(=O)Nc1ccc(-c2nc3ccccc3s2)cc1 (stereo not given) | -0.1 | -4.6 | 15.7 | -29.0 | 16.2* | 19.4 | 9.9* | 7.5
SMILES | Efflux pump mplx | GalR3 antagonist | TAG inh | Calb FLC | MC4R barr agon | MC4R antag cAMP | MC4R barr conf | MOR-DOR barr ag
CC(C)(c1ccccc1)c1ccc(OCC(O)CNC2CCN(Cc3ccccc3)CC2)cc1 (stereo not given) | 0.6 | -3.2 | 23.6 | 32.7 | 25.4* | 6.7 | 5.0 | 19.0*
CCOC(=O)/C(C#N)=C(C)/C=C1\Sc2ccccc2N1CC | -0.1 | -0.9 | / | -5.4 | 18.4* | -15.6 | 15.1* | 1.6
O=C(CN1C(=O)NC2(CCCC2)C1=O)OCc1ccc(Br)cc1 | 0.1 | -3.8 | 6.2 | -12.8 | -3.5 | 3.4 | / | /
CN1CCC(N2CCN(C3CN(Cc4ccc(F)cc4)S(=O)(=O)C3)CC2)CC1 (stereo not given) | / | -2.2 | / | / | / | / | / | /
COC(=O)C[C@H]1CC[C@@H](NC(=O)c2ccncc2)[C@@H](CO)O1 | / | -6.5 | / | / | / | / | / | /
O=C(/C=C/c1ccc(Cl)cc1)N(c1ccccn1)C1CCCCC1 | 0.3 | -3.3 | -13.0 | 17.5 | -0.5 | 2.3 | / | /
Cc1ccccc1OCc1nnc(SCC(=O)Nc2ccc3nc(SCC(=O)Nc4ccccc4)sc3c2)n1C | -1.7 | 7.7 | / | -6.5 | 18.4* | -1.2 | 6.5 | 4.6
CCCCn1nnc(NC(=O)c2sc3cc(Cl)ccc3c2Cl)n1 | 0.2 | -3.7 | -9.7 | / | -0.3 | 4.3 | / | /
COc1ccc2c(C)nc(Nc3nc(-c4ccccc4)cc(=O)[nH]3)nc2c1 | 0.0 | 2.0 | 107.5 | 7.2 | 26.2* | -17.4 | 8.4* | 3.5
C=CCn1c(CCCOc2ccc(Cl)cc2Cl)nnc1SCC(=O)Nc1nccs1 | -0.1 | 0.4 | 2.0 | 3.6 | 9.7* | -6.2 | 1.5 | 5.7
N#Cc1c(C(F)(F)F)cc(-c2cccs2)nc1SCc1ccc(Cl)nc1 | 0.1 | -3.3 | / | ? | 15.9* | 9.0 | 6.1 | 2.9
COc1ccccc1COCC(O)CNCCc1ccc(C(F)(F)F)cc1 (stereo not given) | -1.2 | -13.0 | / | -3.5 | 10.8* | 15.8 | 7.9 | 8.8
Cc1ccc(Oc2cccc3c2S(=O)(=O)N([C@H](C)c2ccccc2)C[C@@H](COCc2ccccc2)O3)cc1 | / | -5.2 | / | / | / | / | / | /
COc1ccccc1Cc1c(-c2ccc(Cl)cc2)nc2ccc(Br)cn12 | / | -5.9 | / | / | / | / | / | /
CN1OC[C@@H]2CN3C(=NCCc4ccccc4)Sc4ccccc4[C@@H]3C[C@@H]21 | / | -8.9 | / | / | / | / | / | /
O=C(COc1ccc(-c2ccccc2)cc1)N/N=C/c1cc(O)ccc1Br | -0.1 | 0.4 | / | 2.8 | 36.5* | -0.1 | 12.7* | 5.1
CCN(CC)CCNC(=O)c1ccc(NCN2C(=O)NC(c3ccccc3)(c3ccccc3)C2=O)cc1 | / | -5.5 | / | / | / | / | / | /
